PMC4040677 (Cell Death & Disease, 2014)

Columns and labels:
[1] = test system: MCF-7 cells; assay: Xenograft model of breast cancer; assay type: in vivo, BALB/c nude mice
In short: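 Female nude BALB/c mice (6 wk, 20–30 g, pathogen-free) received 7.5 × 10^6 MCF-7 cells in the right flank. Cells were cultured in DMEM with 10% FBS and penicillin/streptomycin. Tumors grew 4 weeks without hormone, then weekly s.c. 17β-oestradiol valerate (0.1 mg/kg, sesame oil). At ~100 mm3, mice were randomized and given a single i.v. dose (5 or 10 mg/kg) or saline. Calliper volumes, (L×W²)/2, were taken every 3 days for 30 days; ANOVA/t-test, P<0.05.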

[2] = assay type: in vivo; conditions: Pt in plasma, rat, intravenous
[3] = Pt excretion in urine and feces by atomic absorption spectroscopy; assay type: in vivo, rat; conditions: 24 h after intravenous administration
[4] = Histopathology; assay type: in vivo, female Balb/c mice; conditions: H&E, day 28 after intravenous administration, mice
In short: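 Liver and kidney were fixed in 4% paraformaldehyde, moved to 70% ethanol after 20 h, and paraffin-embedded. Serial 8 μm medio-lateral sections were H&E-stained and examined by light microscopy at x20.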

[5] = Cold sensitivity/hyperalgesia; assay type: in vivo, rats; conditions: hindpaw withdrawal latency, 4.5 °C water
In short: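 One rat hindpaw per immersion was placed in cold (4.5 °C) water. Paw-withdrawal latency was timed with a 1/100 s digital timer, with a 20 s maximum cutoff.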

[6] = Sensitivity to noxious heat; assay type: in vivo, rats; conditions: hind paws
In short: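 After 15 min acclimation, radiant heat was applied to the rat hindpaw with a thermal paw stimulator. Intensity was set so vehicle-treated rats lifted or licked the paw at about 10 s. Withdrawal latency was recorded with a 20 s cutoff.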

## N.N.[Cl][Pt][Cl] [cisplatin]
[1]; 10 mg/kg single intravenous, after 30 days, saline 249.32±43.97
  average tumor volume: 233.67±50.71 mm^3
[1]; solid tumor-bearing mice
  reduction of tumor mass: ~10%
[2]
  AUC0–24: 40.38±6.2 h-μg/ml
  CL: 7.98 ± 1.2 mL/h
  Cmax: 22620 ± 1800 ng/mL
[3]
  24-h cumulative Pt excretion: 31.6±3.4%
[4]
  histopathological changes in kidneys: focal subcapsular tubular vacuolization, dilated subcapsular space and consistent basophilia
  histopathological changes in liver: dilated intra-lobular spaces and evident edema
[5]
  cold hyperalgesia / hindpaw sensitivity to cold: significantly increased
[6]
  thermal response / hindpaw sensitivity to noxious heat: significantly increased
